In brackets after ≈: the same amount, converted by molar mass.
What was measured:
Aspergillus niger [1] = assay: Antifungal activity against Aspergillus niger at 75 ug/ml incubated for 48 hrs by agar well diffusion method; assay type: functional; details: read-out: DIZ
Summary of the method: (§1)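 Compounds dissolved in DMSO at 5 mg mL⁻¹ and 5–20 µL added to 6 mm wells, giving 25, 50, 75, 100 µg per well. Bavistin was the positive control and DMSO the negative control. Plates incubated at 28 °C for 48 h, then inhibition zone diameter (mm) measured. Values are means of three determinations.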

Fusarium oxysporum [2] = assay: Antifungal activity against Fusarium oxysporum at 25 ug/ml incubated for 48 hrs by agar well diffusion method; assay type: functional; details: read-out: DIZ; summary of the method: as §1
Aspergillus niger [3] = assay: Antifungal activity against Aspergillus niger at 100 ug/ml incubated for 48 hrs by agar well diffusion method; assay type: functional; details: read-out: DIZ; summary of the method: as §1
Staphylococcus aureus [4] = assay: Antibacterial activity against Staphylococcus aureus at 25 ug/ml incubated for 24 hrs by agar well diffusion method; assay type: functional; details: read-out: DIZ
Summary of the method: (§2)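 Bacteria grown in nutrient broth at 37 °C for 24 h, then subcultured at room temperature. Compounds dissolved in DMSO at 5 mg mL⁻¹ and 5–20 µL added to 6 mm wells, giving 25, 50, 75, 100 µg per well. Gentamicin was the positive control and DMSO the negative control. Plates held at 37 °C for 24 h, then inhibition zone diameter (mm) measured. Values are means of three determinations.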

Escherichia coli [5] = assay: Antibacterial activity against Escherichia coli at 100 ug/ml incubated for 24 hrs by agar well diffusion method; assay type: functional; details: read-out: DIZ; summary of the method: as §2
Klebsiella pneumoniae [6] = assay: Antibacterial activity against Klebsiella pneumoniae at 25 ug/ml incubated for 24 hrs by agar well diffusion method; assay type: functional; details: read-out: DIZ; summary of the method: as §2
Klebsiella pneumoniae [7] = assay: Antibacterial activity against Klebsiella pneumoniae incubated for 24 hrs by microdilution method; assay type: functional
Klebsiella pneumoniae [8] = assay: Antibacterial activity against Klebsiella pneumoniae at 100 ug/ml incubated for 24 hrs by agar well diffusion method; assay type: functional; details: read-out: DIZ; summary of the method: as §2
Candida albicans [9] = assay: Antifungal activity against Candida albicans at 75 ug/ml incubated for 48 hrs by agar well diffusion method; assay type: functional; details: read-out: DIZ; summary of the method: as §1
Fusarium oxysporum [10] = assay: Antifungal activity against Fusarium oxysporum at 75 ug/ml incubated for 48 hrs by agar well diffusion method; assay type: functional; details: read-out: DIZ; summary of the method: as §1
Candida albicans [11] = assay: Antifungal activity against Candida albicans at 100 ug/ml incubated for 48 hrs by agar well diffusion method; assay type: functional; details: read-out: DIZ; summary of the method: as §1
Klebsiella pneumoniae [12] = assay: Antibacterial activity against Klebsiella pneumoniae at 75 ug/ml incubated for 24 hrs by agar well diffusion method; assay type: functional; details: read-out: DIZ; summary of the method: as §2
Candida albicans [13] = assay: Antifungal activity against Candida albicans incubated for 48 to 72 hrs by microdilution method; assay type: functional
Summary of the method: (§3)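 Sabouraud agar plates inoculated with fungal suspension at 10⁵ CFU mL⁻¹ plus serially diluted compounds and bavistin reference, both in DMSO. Incubated at 25 °C for 48–72 h. MIC is the lowest concentration completely inhibiting growth. Values are means of three determinations.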

Escherichia coli [14] = assay: Antibacterial activity against Escherichia coli at 50 ug/ml incubated for 24 hrs by agar well diffusion method; assay type: functional; details: read-out: DIZ; summary of the method: as §2
Aspergillus niger [15] = assay: Antifungal activity against Aspergillus niger incubated for 48 to 72 hrs by microdilution method; assay type: functional; summary of the method: as §3
Erythrocyte = assay: Anti-inflammatory activity in human RBC assessed as inhibition of hypotonic solution-induced hemolysis after 10 mins by spectrophotometric method; assay type: functional, cell-based
Summary of the method: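 Human blood (heparinized) washed with 0.9% saline, packed cells made into a 40% v/v stock in isotonic phosphate buffer (154 mM NaCl, 10 mM sodium phosphate, pH 7.4). Stock RBC mixed with hypotonic buffer (50 mM NaCl, 10 mM phosphate, pH 7.4) plus sample at 20–100 µg mL⁻¹.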

Escherichia coli [16] = assay: Antibacterial activity against Escherichia coli at 25 ug/ml incubated for 24 hrs by agar well diffusion method; assay type: functional; details: read-out: DIZ; summary of the method: as §2
Staphylococcus aureus [17] = assay: Antibacterial activity against Staphylococcus aureus at 100 ug/ml incubated for 24 hrs by agar well diffusion method; assay type: functional; details: read-out: DIZ; summary of the method: as §2
Bacillus subtilis [18] = assay: Antibacterial activity against Bacillus subtilis at 50 ug/ml incubated for 24 hrs by agar well diffusion method; assay type: functional; details: read-out: DIZ; summary of the method: as §2
Staphylococcus aureus [19] = assay: Antibacterial activity against Staphylococcus aureus at 75 ug/ml incubated for 24 hrs by agar well diffusion method; assay type: functional; details: read-out: DIZ; summary of the method: as §2
Escherichia coli [20] = assay: Antibacterial activity against Escherichia coli incubated for 24 hrs by microdilution method; assay type: functional
Bacillus subtilis [21] = assay: Antibacterial activity against Bacillus subtilis at 75 ug/ml incubated for 24 hrs by agar well diffusion method; assay type: functional; details: read-out: DIZ; summary of the method: as §2
Staphylococcus aureus [22] = assay: Antibacterial activity against Staphylococcus aureus at 50 ug/ml incubated for 24 hrs by agar well diffusion method; assay type: functional; details: read-out: DIZ; summary of the method: as §2
Bacillus subtilis [23] = assay: Antibacterial activity against Bacillus subtilis at 100 ug/ml incubated for 24 hrs by agar well diffusion method; assay type: functional; details: read-out: DIZ; summary of the method: as §2
Candida albicans [24] = assay: Antifungal activity against Candida albicans at 25 ug/ml incubated for 48 hrs by agar well diffusion method; assay type: functional; details: read-out: DIZ; summary of the method: as §1
Candida albicans [25] = assay: Antifungal activity against Candida albicans at 50 ug/ml incubated for 48 hrs by agar well diffusion method; assay type: functional; details: read-out: DIZ; summary of the method: as §1
Aspergillus niger [26] = assay: Antifungal activity against Aspergillus niger at 25 ug/ml incubated for 48 hrs by agar well diffusion method; assay type: functional; details: read-out: DIZ; summary of the method: as §1
Fusarium oxysporum [27] = assay: Antifungal activity against Fusarium oxysporum incubated for 48 to 72 hrs by microdilution method; assay type: functional; summary of the method: as §3
Escherichia coli [28] = assay: Antibacterial activity against Escherichia coli at 75 ug/ml incubated for 24 hrs by agar well diffusion method; assay type: functional; details: read-out: DIZ; summary of the method: as §2
Aspergillus niger [29] = assay: Antifungal activity against Aspergillus niger at 50 ug/ml incubated for 48 hrs by agar well diffusion method; assay type: functional; details: read-out: DIZ; summary of the method: as §1
Fusarium oxysporum [30] = assay: Antifungal activity against Fusarium oxysporum at 100 ug/ml incubated for 48 hrs by agar well diffusion method; assay type: functional; details: read-out: DIZ; summary of the method: as §1
Staphylococcus aureus [31] = assay: Antibacterial activity against Staphylococcus aureus incubated for 24 hrs by microdilution method; assay type: functional
Bacillus subtilis [32] = assay: Antibacterial activity against Bacillus subtilis at 25 ug/ml incubated for 24 hrs by agar well diffusion method; assay type: functional; details: read-out: DIZ; summary of the method: as §2
Bacillus subtilis [33] = assay: Antibacterial activity against Bacillus subtilis incubated for 24 hrs by microdilution method; assay type: functional
Staphylococcus aureus [34] = assay: Induction of cell membrane damage in Staphylococcus aureus assessed as cell content leakage at MIC by spectrophotometric method; assay type: functional, organism-based; details: TDE = time-dependent effect
Summary of the method: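 Log-phase S. aureus inoculated into 0.1% sterile peptone water, with an untreated control, and held at 37 °C for 0, 30, 60 and 120 min. 1 mL of broth centrifuged and supernatant OD read at 260 nm to measure released DNA. Run in triplicate, repeated three times.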

Klebsiella pneumoniae [35] = assay: Antibacterial activity against Klebsiella pneumoniae at 50 ug/ml incubated for 24 hrs by agar well diffusion method; assay type: functional; details: read-out: DIZ; summary of the method: as §2
Fusarium oxysporum [36] = assay: Antifungal activity against Fusarium oxysporum at 50 ug/ml incubated for 48 hrs by agar well diffusion method; assay type: functional; details: read-out: DIZ; summary of the method: as §1

Structure (SMILES)	zone of inhibition at 75 µg/mL (Aspergillus niger [1]) [mm]	zone of inhibition at 25 µg/mL (Fusarium oxysporum [2]) [mm]	zone of inhibition at 100 µg/mL (Aspergillus niger [3]) [mm]	zone of inhibition at 25 µg/mL (Staphylococcus aureus [4]) [mm]	zone of inhibition at 100 µg/mL (Escherichia coli [5]) [mm]	zone of inhibition at 25 µg/mL (Klebsiella pneumoniae [6]) [mm]	MIC (Klebsiella pneumoniae [7]) [µg/mL]	zone of inhibition at 100 µg/mL (Klebsiella pneumoniae [8]) [mm]	zone of inhibition at 75 µg/mL (Candida albicans [9]) [mm]	zone of inhibition at 75 µg/mL (Fusarium oxysporum [10]) [mm]	zone of inhibition at 100 µg/mL (Candida albicans [11]) [mm]	zone of inhibition at 75 µg/mL (Klebsiella pneumoniae [12]) [mm]	MIC (Candida albicans [13]) [µg/mL]	zone of inhibition at 50 µg/mL (Escherichia coli [14]) [mm]	MIC (Aspergillus niger [15]) [µg/mL]	IC50 (Erythrocyte) [µg/mL]	zone of inhibition at 25 µg/mL (Escherichia coli [16]) [mm]	zone of inhibition at 100 µg/mL (Staphylococcus aureus [17]) [mm]	zone of inhibition at 50 µg/mL (Bacillus subtilis [18]) [mm]	zone of inhibition at 75 µg/mL (Staphylococcus aureus [19]) [mm]	other results
CC(C)(C)OC(=O)N[C@@H](Cc1ccccc1)C(=O)Oc1ccc2c(=O)c3ccccc3oc2c1	35	14	40	18	34	20	26 (≈ 56.6 µM)	37	32	27	38	33	30 (≈ 65.3 µM)	25	28 (≈ 60.9 µM)	38 (≈ 82.7 µM)	16	34	26	31	MIC (Escherichia coli [20]): 22 µg/mL (≈ 47.9 µM); zone of inhibition at 75 µg/mL (Bacillus subtilis [21]): 33 mm; zone of inhibition at 50 µg/mL (Staphylococcus aureus [22]): 25 mm; zone of inhibition at 100 µg/mL (Bacillus subtilis [23]): 36 mm; zone of inhibition at 25 µg/mL (Candida albicans [24]): 22 mm; zone of inhibition at 50 µg/mL (Candida albicans [25]): 27 mm; zone of inhibition at 25 µg/mL (Aspergillus niger [26]): 17 mm; MIC (Fusarium oxysporum [27]): 27 µg/mL (≈ 58.8 µM); zone of inhibition at 75 µg/mL (Escherichia coli [28]): 32 mm; zone of inhibition at 50 µg/mL (Aspergillus niger [29]): 28 mm; zone of inhibition at 100 µg/mL (Fusarium oxysporum [30]): 32 mm; MIC (Staphylococcus aureus [31]): 25 µg/mL (≈ 54.4 µM); zone of inhibition at 25 µg/mL (Bacillus subtilis [32]): 17 mm; MIC (Bacillus subtilis [33]): 26 µg/mL (≈ 56.6 µM); Activity (Staphylococcus aureus [34]): Tde; zone of inhibition at 50 µg/mL (Klebsiella pneumoniae [35]): 27 mm; zone of inhibition at 50 µg/mL (Fusarium oxysporum [36]): 22 mm
Cl.O=C(Oc1ccc2c(=O)c3ccccc3oc2c1)[C@@H]1CCCN1	30	20	33	20	39	18	26	38	27	29	34	33	28	25	27	36	20	35	26	31	MIC (Escherichia coli [20]): 24 µg/mL; zone of inhibition at 75 µg/mL (Bacillus subtilis [21]): 32 mm; zone of inhibition at 50 µg/mL (Staphylococcus aureus [22]): 27 mm; zone of inhibition at 100 µg/mL (Bacillus subtilis [23]): 37 mm; zone of inhibition at 25 µg/mL (Candida albicans [24]): 16 mm; zone of inhibition at 50 µg/mL (Candida albicans [25]): 22 mm; zone of inhibition at 25 µg/mL (Aspergillus niger [26]): 17 mm; MIC (Fusarium oxysporum [27]): 28 µg/mL; zone of inhibition at 75 µg/mL (Escherichia coli [28]): 32 mm; zone of inhibition at 50 µg/mL (Aspergillus niger [29]): 24 mm; zone of inhibition at 100 µg/mL (Fusarium oxysporum [30]): 35 mm; MIC (Staphylococcus aureus [31]): 26 µg/mL; zone of inhibition at 25 µg/mL (Bacillus subtilis [32]): 18 mm; MIC (Bacillus subtilis [33]): 25 µg/mL; Activity (Staphylococcus aureus [34]): Tde; zone of inhibition at 50 µg/mL (Klebsiella pneumoniae [35]): 28 mm; zone of inhibition at 50 µg/mL (Fusarium oxysporum [36]): 24 mm
Cl.N[C@@H](Cc1c[nH]c2ccccc12)C(=O)Oc1ccc2c(=O)c3ccccc3oc2c1	40	25	46	24	43	23	22	44	39	37	44	37	20	31	21	26	26	42	32	37	MIC (Escherichia coli [20]): 15 µg/mL; zone of inhibition at 75 µg/mL (Bacillus subtilis [21]): 36 mm; zone of inhibition at 50 µg/mL (Staphylococcus aureus [22]): 31 mm; zone of inhibition at 100 µg/mL (Bacillus subtilis [23]): 43 mm; zone of inhibition at 25 µg/mL (Candida albicans [24]): 26 mm; zone of inhibition at 50 µg/mL (Candida albicans [25]): 33 mm; zone of inhibition at 25 µg/mL (Aspergillus niger [26]): 28 mm; MIC (Fusarium oxysporum [27]): 20 µg/mL; zone of inhibition at 75 µg/mL (Escherichia coli [28]): 38 mm; zone of inhibition at 50 µg/mL (Aspergillus niger [29]): 31 mm; zone of inhibition at 100 µg/mL (Fusarium oxysporum [30]): 42 mm; MIC (Staphylococcus aureus [31]): 16 µg/mL; zone of inhibition at 25 µg/mL (Bacillus subtilis [32]): 26 mm; MIC (Bacillus subtilis [33]): 16 µg/mL; Activity (Staphylococcus aureus [34]): Tde; zone of inhibition at 50 µg/mL (Klebsiella pneumoniae [35]): 30 mm; zone of inhibition at 50 µg/mL (Fusarium oxysporum [36]): 32 mm
